# Laboratory results published in BindingDB's records for doi:10.1016/j.bmc.2012.09.049 (University of Copenhagen, 2012).
# Experiments:
# [1] = biological target: Excitatory amino acid transporter 2 (Homo sapiens, UniProt P43004); test: Inhibition of [3H]-D-aspartate uptake at human EAAT2 expressed in HEK293 cells after 6 mins by scintillation counting
# How it was run: (§1)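 Each transporter subtype stably expressed in its own HEK293 cell line. Inhibitor potency measured as block of [³H]-D-aspartate uptake into these cells and reported as IC₅₀ values.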
# [2] = biological target: Excitatory amino acid transporter 1 (Homo sapiens, UniProt P43003); test: Inhibition of [3H]-D-aspartate uptake at human EAAT1 expressed in HEK293 cells after 6 mins by scintillation counting; how it was run: as §1
# [3] = biological target: T1, Excitatory amino acid transporter 3 (Homo sapiens, UniProt P43005); test: Inhibition of [3H]-D-aspartate uptake at human EAAT3 expressed in HEK293 cells after 6 mins by scintillation counting; how it was run: as §1
# T1 sequence (P43005 whole entry): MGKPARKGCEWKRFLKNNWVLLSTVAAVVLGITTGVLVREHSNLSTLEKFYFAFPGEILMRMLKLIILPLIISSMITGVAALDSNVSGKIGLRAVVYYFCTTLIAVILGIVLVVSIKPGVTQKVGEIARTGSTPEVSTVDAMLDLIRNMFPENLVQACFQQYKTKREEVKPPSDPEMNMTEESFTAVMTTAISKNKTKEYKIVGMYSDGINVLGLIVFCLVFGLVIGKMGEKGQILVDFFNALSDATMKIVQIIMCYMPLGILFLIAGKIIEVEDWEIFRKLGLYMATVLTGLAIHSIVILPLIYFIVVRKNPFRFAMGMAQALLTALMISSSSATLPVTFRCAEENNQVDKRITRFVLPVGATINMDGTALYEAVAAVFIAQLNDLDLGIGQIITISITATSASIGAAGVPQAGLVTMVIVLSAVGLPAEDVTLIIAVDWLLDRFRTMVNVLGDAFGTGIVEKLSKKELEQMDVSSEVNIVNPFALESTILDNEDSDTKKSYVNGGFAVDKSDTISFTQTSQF
# Excitatory amino acid transporter 2, sequence (P43004 whole entry): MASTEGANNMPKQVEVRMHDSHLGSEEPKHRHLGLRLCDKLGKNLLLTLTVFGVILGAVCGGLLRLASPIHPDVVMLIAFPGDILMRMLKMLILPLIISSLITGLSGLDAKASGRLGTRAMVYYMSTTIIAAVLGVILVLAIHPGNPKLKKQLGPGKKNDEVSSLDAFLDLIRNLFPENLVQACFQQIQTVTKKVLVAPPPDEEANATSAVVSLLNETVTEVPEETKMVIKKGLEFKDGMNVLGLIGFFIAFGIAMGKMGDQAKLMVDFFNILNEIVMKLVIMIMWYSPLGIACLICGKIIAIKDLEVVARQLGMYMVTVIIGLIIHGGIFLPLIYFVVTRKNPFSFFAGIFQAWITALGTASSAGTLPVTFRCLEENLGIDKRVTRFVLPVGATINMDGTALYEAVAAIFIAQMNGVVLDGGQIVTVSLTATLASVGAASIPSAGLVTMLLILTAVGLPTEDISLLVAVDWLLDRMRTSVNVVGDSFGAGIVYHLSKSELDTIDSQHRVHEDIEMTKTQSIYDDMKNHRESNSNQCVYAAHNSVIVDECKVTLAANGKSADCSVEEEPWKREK
# Excitatory amino acid transporter 1, sequence (P43003 whole entry): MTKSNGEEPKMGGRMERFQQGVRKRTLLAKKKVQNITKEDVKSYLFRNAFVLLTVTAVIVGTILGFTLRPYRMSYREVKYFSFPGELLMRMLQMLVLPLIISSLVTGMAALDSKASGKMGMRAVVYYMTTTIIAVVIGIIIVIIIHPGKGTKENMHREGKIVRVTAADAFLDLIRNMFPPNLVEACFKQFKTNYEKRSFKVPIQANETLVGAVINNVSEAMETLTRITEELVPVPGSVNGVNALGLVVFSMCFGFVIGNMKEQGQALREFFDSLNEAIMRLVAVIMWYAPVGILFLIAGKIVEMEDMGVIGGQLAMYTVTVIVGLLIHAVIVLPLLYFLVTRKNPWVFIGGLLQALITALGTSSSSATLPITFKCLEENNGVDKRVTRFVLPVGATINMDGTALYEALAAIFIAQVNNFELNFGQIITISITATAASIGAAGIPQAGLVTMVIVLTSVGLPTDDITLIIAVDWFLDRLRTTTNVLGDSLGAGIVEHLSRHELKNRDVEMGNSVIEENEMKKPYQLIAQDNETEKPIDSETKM
IC50 [1],IC50 [2],IC50 [3],SMILES
> 300 µM,> 316 µM,> 300 µM,COc1ccc2c(C)c(-c3ccc(C4C5=C(CC(c6ccccc6)CC5=O)OC(=N)C4C#N)cc3)c(=O)oc2c1 (configuration not stated)
> 300 µM,> 316 µM,> 300 µM,CCN(CC)c1ccc2c(C)c(-c3ccc(C4C5=C(CC(c6ccccc6)CC5=O)OC(=N)C4C#N)cc3)c(=O)oc2c1 (configuration not stated)
> 300 µM,> 316 µM,> 300 µM,CCN(CC)c1ccc2c(C3C4=C(CC(c5cccc6ccccc56)CC4=O)OC(=N)C3C#N)cc(=O)oc2c1 (configuration not stated)
> 300 µM,> 316 µM,> 300 µM,COc1ccc2c(C3C4=C(CC(c5ccccc5)CC4=O)OC(=N)C3C#N)cc(=O)oc2c1 (configuration not stated)
